The list is not random: actives were taken first. Their share in the collection is about 4.9%.
CHT inh = inhibitors of human choline transporter CHT; Q9GZV3; CHT-expressing cells, membrane potential dye, choline response; hits give low values; B-score at 10 µM; hit rate 0.86% among 310,000;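 active = B-score over 3 SD under the library average, and starting fluorescence ratio not unusually high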;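 note: choline stimulus applied at its EC90 after an EC20 pre-addition; B-score computed on integrated fluorescence ratio after choline addition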
Hep lipid drop = hepatic lipid droplet formation modulation; AML12 mouse hepatocytes, oleate lipid droplets, BODIPY imaging; inhibition, % at 6.5 µM; hit rate 0.4% among 240,000;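 active = lipid droplet intensity inhibited by at least 50%, with more than 500 cells counted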
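Test system: AML12 hepatocytes (mouse); reagent: oleate loading, 100 µM; dosing: one dose, 6.5 µM compound; incubation: overnight exposure; signal: fluorescence imaging, 20x objective, two fields per well; read-out basis: % inhibition of corrected integrated BODIPY droplet signal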
HSF-1 act = increases HSF-1 driven luciferase reporter signal | activation, % at 9 µM | NIH3T3-HGL HSF-1 luciferase reporter, MG132, 8 h; 100% = twice DMSO control signal | hit rate 1.7% among 300,000 | AID 504408;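 active = mean replicate activation of at least 50% with a set share of replicates each reaching 50%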
CHT allo act = allosteric activators of human choline transporter CHT; Q9GZV3; CHT-expressing cells, membrane potential dye, choline EC20; hits give high values; LV-AA mutant CHT in HEK293 cells; B-score at 10 µM; hit rate 0.49% among 310,000;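 active = initial fluorescence not abnormally high and integrated response B-score, plate-corrected, over 3 SD above library mean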
HSF1 inhib = HSF1 inhibition; NIH3T3-HGL HSE-luciferase, MG132-induced, luminescence 8 h; hits give low values; activity change, negative = inhibition, % at 7.5 µM (by protocol); hit rate 0.77% among 300,000;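 active = more than half of replicate wells show activity change below -50%, luminescence cut by over half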;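 note: luciferase reports HSF-1 transcriptional activity via heat shock element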
PHOSPHO1 inh = blocks human PHOSPHO1 phosphatase activity; inhibition, % at 13.3 µM; recombinant PHOSPHO1, absorbance phosphatase assay; hit rate 1.1% among 290,000; Q8TCT1; in the data active = inhibition above about 60%
Target sequence (Q8TCT1 whole entry, looked up): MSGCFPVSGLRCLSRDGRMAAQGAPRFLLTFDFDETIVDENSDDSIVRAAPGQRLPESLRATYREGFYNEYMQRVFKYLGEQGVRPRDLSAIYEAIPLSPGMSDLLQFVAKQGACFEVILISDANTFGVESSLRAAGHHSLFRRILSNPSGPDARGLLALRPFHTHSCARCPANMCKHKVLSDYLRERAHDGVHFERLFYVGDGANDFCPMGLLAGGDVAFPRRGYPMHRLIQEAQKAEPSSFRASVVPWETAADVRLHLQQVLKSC
Numbers stand for hits; n = inactive; x = no result shown; ! = not confirmed by another sample.

SMILES	CHT inh	Hep lipid drop	HSF-1 act	CHT allo act	HSF1 inhib	PHOSPHO1 inh
CCOc1ccc(C2NC(=O)C(C#N)=C(S)N2c2ccc(OC)cc2)cc1OC (stereo not given)	n	x	n	n	n	n
CCOC(=O)C(CCCCOc1ccc([N+](=O)[O-])cc1)C(=O)OCC	n	x	n	n	n	n
O=C1NCCN(Cc2c(F)cccc2Cl)C1CC(=O)N1CCCO1 (stereo not given)	n	n	n	n	n	n
Cc1cccnc1CCNC(=O)c1ccc(OC2CCN(Cc3ccccn3)CC2)cc1	n	n	n	n	n	n
O=C1N(Cc2cccc(Cl)c2)C[C@@H]2C[C@@H](c3cccn3-c3cccnc3)N3CCC[C@@]123	n	n	n	n	n	n
CN(C)S(=O)(=O)c1ccc(C(=O)NCc2ccccn2)cc1	n	n	n	n	n	61.5
CCCC(=O)Nc1ccc(C#Cc2ccccc2)cc1	n	x	61.3	n	n	n
C[C@@H]1CN(C(=O)c2cc(COc3cccc(C(F)(F)F)c3)on2)C[C@H](C)O1	n	n	95	n	n	n
CN1c2ccsc2/C(=N/Nc2ccc(F)cc2)CS1(=O)=O	n	n	n	n	n	n
CSc1ccc(Cl)c(C(=O)Nc2nccs2)c1	n	n	n	n	n	n
CCOC(=O)COc1ccc(/C=C/[N+](=O)[O-])c(OCC(=O)OCC)c1	n	x	197	n	n	n
CNc1nc(-c2c[nH]c3ccccc23)cs1	n	n	n	n	n	100
CCOC(=O)Cc1cc(=O)c2cc(C)ccc2[nH]1	n	n	n	n	-67.8	n
Nc1c(-c2ccc(Cl)cc2)cnn1-c1cccc([N+](=O)[O-])c1	n	x	n	n	n	n
CCn1c(-c2cccnc2Cl)nc2cc(Cl)c(Cl)cc21	n	n	n	n	n	n
C=CCn1c(C)nnc1SCC(=O)Nc1nc(C)c(C(=O)N(C)C)s1	n	n	n	n	-76	n
Cc1ccc(S(=O)(=O)N2CCN(CCNC(=O)C(=O)NCc3ccccc3)CC2)cc1	n	n	n	n	-87.1	n
COc1ccc(C(=O)C2CCCN(Cc3cnc(N4CCOCC4)s3)C2)c(OC)c1 (stereo not given)	n	n	n	n	n	n
Oc1oc(-c2ccccc2)nc1C=Nc1ccccc1	n	x	n	n	n	n
CCC(=O)Nc1ccc(C(=O)CSc2nnc(-c3ccc(O)cc3)n2CC2CCCO2)cc1 (stereo not given)	n	n	n	n	n	n
COc1ccc(-c2cnc(SCC(=O)Nc3cc(C)on3)n2Cc2ccco2)cc1	n	n	n	n	n	n
O=C(CSC1=N/C(=C/c2ccco2)C(=O)N1c1ccc(OC(F)F)cc1)NC1CCS(=O)(=O)C1 (stereo not given)	n	n	64	n	n	n
O=C(CCc1nc2ccccc2c(=O)[nH]1)NNC(=O)c1cccc(Cl)c1	n	x	n	n	n	x
COc1cc(/C=C/C(=O)c2c(O)cc(C)oc2=O)cc(OC)c1O	n	x	n	n	n	80
CCOC(=O)N/N=C/c1c(C)nn(-c2cccc(C(F)(F)F)c2)c1Cl	n	n	n	n	n	n
SMILES	CHT inh	Hep lipid drop	HSF-1 act	CHT allo act	HSF1 inhib	PHOSPHO1 inh
CCC(CC)c1nnc(NC(=O)c2ccc3ccccc3n2)s1	n	x	52.9	n	n	n
COC(=O)CN1C(=O)Nc2ccc(Br)cc2C1c1ccccc1 (stereo not given)	n	n	n	n	n	n
O=C(O)c1ccc(N=N/C(=N\Nc2ccc(C(=O)O)cc2)c2ccccc2)cc1	n	x	n	n	n	x
Cc1ccsc1/C=N/Nc1cccc(C(=O)O)c1	n	n	n	n	-54.0	n
CCCCn1c(N)c(N(CC(C)C)C(=O)C2CCN(C(=O)c3ccc(Cl)cc3)CC2)c(=O)[nH]c1=O	n	x	n	n	n	x
CCN(C(=O)COC(=O)c1ccc(C)c(S(=O)(=O)N2CCOCC2)c1)C1CCS(=O)(=O)C1 (stereo not given)	n	x	n	n	n	x
COc1ccc(NC(=O)CSc2nnc(COc3ccccc3)n2Cc2ccco2)cc1OC	n	x	n	n	n	n
COc1cc2c(cc1NC(=O)C(C)OC(=O)C1CC(=O)N(Cc3ccco3)C1)oc1ccccc12 (stereo not given)	n	n	74	n	n	n
O=C(c1ccc(F)cc1)N1CCCC(c2nc(-c3ccncc3)no2)C1 (stereo not given)	n	x	x	n	x	x
Cc1oc2ccc(OCc3c(F)cccc3Cl)cc2c1C(=O)O	n	n	n	n	-57	n
Cc1oc2ccc(OCc3ccc(F)cc3)cc2c1C(=O)O	n	x	n	n	n	n
Cc1csc(NC(=O)/C=C/c2ccc(C)o2)n1	n	n	n	n	n	n
OCCn1nc2c3ccccc3nc-2n(-c2ccccc2)c1=S	n	x	x	n	x	76.4
Cc1nn(CCOc2ccccc2)c(=O)n1-c1ccccc1	n	x	n	n	n	62
CC(C)OC(=O)CC(=O)c1sc2nc3c(cc2c1N)CN(C)CC3	n	x	n	n	n	81.5
COCCn1c(C)cc(C(=O)COC(=O)c2ccc(-n3nc(C)cc3C)cc2)c1C	n	x	60.4	n	n	n
Cc1cc(C)n2c(=S)[nH]nc2n1	n	x	n	n	n	96.1
Cn1c(NC(=O)/C=C/c2ccc(Cl)c(Cl)c2)cc(=O)n(C)c1=O	n	n	56	n	n	n
O=C(Oc1c(Br)cc(C(=S)N2CCOCC2)cc1Br)c1ccc(Cl)cc1	n	x	n	n	n	95.9
COC(=O)Nc1sccc1C(=O)Nc1sccc1C(=O)OC	n	n	n	n	-65	n
CCc1ccc(-c2cc(C)no2)cc1S(=O)(=O)N1CCN(c2cc(C)ccc2C)CC1	n	n	n	n	n	n
CCOC(=O)C1=C(Nc2cccc(Cl)c2)OCC1=O	n	x	n	n	n	n
O=C(CSc1ccc(F)cc1)NCCc1ccc(Cl)cc1	n	n	n	n	n	n
CNC(=O)COc1ccc(S(=O)(=O)N2CCCC2)cc1	n	n	n	n	n	n
CC1(C)NC(=O)N(CCCOc2ccccc2Br)C1=O	n	x	52.1	n	n	n
COc1ccc(OC)c(C(=O)NC2CCSc3ccccc32)c1 (stereo not given)	n	n	n	n	n	n
CCOC(=O)N1CCC(=C2c3ccc(Cl)cc3CCc3cccnc32)CC1	n	n	n	n	n	74.5!
Cc1[nH]n(C(C)(C)C)c(=O)c1Sc1ccccc1	n	x	n	n	n	94.5
